Experimental data published in ChEMBL document CHEMBL4831535, “Reducing the Toxicity of Designer Aminoglycosides as Nonsense Mutation Readthrough Agents for Therapeutic Targets” (ACS Med Chem Lett, 2021).
Calls of active or inactive are those of the source. The calls are words filed in the database; no cut-off is given here.

Legend:
Format in all cases: cell-based
[1] = tested on: DMS-114; experiment: Cytotoxicity against human DMS-114 cells assessed as reduction in cell viability at up tp 500 ug/ml; details: dose 500 µg/ml
[2] = tested on: Premature termination codon; experiment: Induction of read through activity at TP53 R213X mutant premature termination codon in human DMS-114 cells assessed as increase in production of full length p53 at up to 500 ug/ml measured after 48 hrs by capillary electrophoresis western analysis; details: dose microg/ml <=500, time 48.0 hrs
How it was run: (§1)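 DMS-114 cells exposed to a range of concentrations for 48 h. Full-length and truncated p53 measured by capillary electrophoresis western analysis, with vinculin as loading control. Full-length p53 expressed as a normalized percent amount.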

[3] = tested on: Premature termination codon; experiment: Induction of read through activity at TP53 R213X mutant premature termination codon in human DMS-114 cells assessed as expression of full length p53 levels at 62 ug/ml measured after 48 hrs by capillary electrophoresis western analysis; details: dose 62.0 µg/ml; how it was run: as §1
[4] = tested on: Fibroblast; experiment: Cytotoxicity against human fibroblast assessed as reduction in cell viability at 1 mg/ml measured after 48 hrs by fluorescent live-cell promega ApoLive-glo multiplex assay relative to control
How it was run: (§2)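 Wild-type fibroblasts exposed to a range of concentrations for 48 h. Cell viability read out with the ApoLive-Glo Multiplex Assay.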

[5] = tested on: DMS-114; experiment: Cytotoxicity against human DMS-114 cells assessed as reduction in cell viability at up to 62 ug/ml; details: dose <=62 µg/ml
[6] = tested on: DMS-114; experiment: Cytotoxicity against human DMS-114 cells assessed as reduction in cell viability at 125 ug/ml; details: dose 125 µg/ml
[7] = tested on: Fibroblast; experiment: Cytotoxicity against human fibroblast assessed as reduction in cell viability at up to 0.5 mg/ml measured after 48 hrs by fluorescent live-cell promega ApoLive-glo multiplex assay; how it was run: as §2
[8] = tested on: Premature termination codon; experiment: Induction of read through activity at TP53 R213X mutant premature termination codon in human DMS-114 cells assessed as increase in production of full length p53 at 125 ug/ml measured after 48 hrs by capillary electrophoresis western analysis; details: dose 125.0 µg/ml; how it was run: as §1
[9] = tested on: Premature termination codon; experiment: Induction of read through activity at TP53 R213X mutant premature termination codon in human DMS-114 cells assessed as increase in production of full length p53 at 500 ug/ml measured after 48 hrs by capillary electrophoresis western analysis relative to control; details: dose 500.0 µg/ml; how it was run: as §1
[10] = tested on: Premature termination codon; experiment: Induction of read through activity at TP53 R213X mutant premature termination codon in human DMS-114 cells assessed as increase in production of full length p53 at 31 to 250 ug/ml measured after 48 hrs by capillary electrophoresis western analysis; details: dose 31-250 µg/ml; how it was run: as §1

In the case of `C[C@H](N)[C@H]1O[C@@H](O[C@@H]2[C@@H](O)[C@H](N)C[C@H](N)[C@H]2O[C@H]2O[C@H]([C@H](C)O)[C@@H](O)[C@H](O)[C@H]2O)[C@H](O)[C@@H]1O`, the Activity [1] is reported as “Non-Toxic” and the Activity [2] is reported as “inactive”.

`C[C@H](N)[C@H]1O[C@@H](O[C@@H]2[C@@H](O)[C@H](N)C[C@H](N)[C@@H]2O[C@H]2O[C@H]([C@@H](C)O)[C@@H](O)[C@H](O)[C@H]2N)[C@H](O)[C@@H]1O` was tested, and the Activity [3] was “Active”, the Activity [4] was 50% and the Activity [5] was “Non-Toxic”. For the same compound, the Activity [6] was “Toxic”.

For `C[C@H](N)[C@H]1O[C@@H](O[C@@H]2[C@@H](O)[C@H](N)C[C@H](N)[C@H]2O[C@H]2O[C@H]([C@@H](C)O)[C@@H](O)[C@H](O)[C@H]2O)[C@H](O)[C@@H]1O`, the Activity [7] was “Non-Toxic”, the Activity [8] was “Active” and the Activity [9] was 18%. The Activity [1] was “Non-Toxic”.

`C[C@H](N)[C@H]1O[C@@H](O[C@@H]2[C@@H](O)[C@H](N)C[C@H](N)[C@H]2O[C@H]2O[C@H]([C@H](O)CO)[C@@H](O)[C@H](O)[C@H]2O)[C@H](O)[C@@H]1O` was tested, and the Activity [4] was 15%, the Activity [7] was “Non-Toxic” and the Activity [10] was “Active”. For the same compound, the Activity [1] was “Non-Toxic”.

`C[C@H](N)[C@H]1O[C@@H](O[C@@H]2[C@@H](O)[C@H](N)C[C@H](N)[C@H]2O[C@H]2O[C@H]([C@@H](C)N)[C@@H](O)[C@H](O)[C@H]2O)[C@H](O)[C@@H]1O` was tested, and the Activity [2] was “inactive”.
